Source: PubChem BioAssay
In the library only some 1.2% were active in any assay of this set; here they are far more common.
ARFGAP1 inh = inhibits rat ARF GTPase activating protein 1. Q62848. Arfgap1-stimulated ARF1 GTP hydrolysis, GDP FP detection. inhibition, % at 16.5 µM. 360,000 compounds, 0.26% hits. AID 651572;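 active means inhibition above a per-plate limit, mean inhibition of low control wells plus 3 SD, cut at about 25% in these data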;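 further: 0% = DMSO wells with enzyme and 100% = wells lacking Arfgap1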
Target sequence (Q62848 1-136 limits assumed): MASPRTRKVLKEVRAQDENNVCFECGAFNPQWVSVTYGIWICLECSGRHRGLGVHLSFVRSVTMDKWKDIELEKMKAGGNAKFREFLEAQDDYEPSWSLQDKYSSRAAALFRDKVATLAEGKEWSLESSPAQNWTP
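system = rat Arfgap1 catalytic domain, aa 1-136 | technique = FP, GDP Alexa 633 tracer displaced from anti-GDP antibody, 620/688 nm | compound = one concentration, 16.5 µM, DMSO 1.26% | medium = HEPES-based buffer, pH 7.5 | timing = compound-enzyme preincubation 20 min, reaction 120 min, detection 60 min, 25 °C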
IDE cell inh = inhibits human insulin-degrading enzyme in HEK cells | P14735 | FAbetaB cleavage, fluorescence polarization | inhibition, % at 5.59 µM | 320,000 compounds, 0.41% hits;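 active means percent inhibition above the average of all tested compounds plus 3 SD, set per screening campaign, cut at about 16% in these data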;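 further: IDE supplied by intact live HEK cells; FP after avidin binding of uncleaved biotin substrate so inhibition keeps polarization high; 0% = DMSO wells and 100% = 60 µM reference IDE inhibitor Ii1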
IDE cell activ = activators of human insulin-degrading enzyme in cells; HEK cells, FAbeta-B cleavage, fluorescence polarization; 0% vehicle, 100% cell-free pure enzyme wells; AID 493087; 340,000 compounds, 0.073% hits; activation, % at 5.96 µM; P14735;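 active means activation above the mean of all tested compounds plus 3 SD, set per screening campaign, cut at about 17% in these data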
PREPL inh = inhibits the human prolyl oligopeptidase-like enzyme; Q4J6C6; recombinant PREPL, fluorescence polarization activity-based probe; inhibition, % at 5.96 µM; 320,000 compounds, 0.68% hits; in the data active means inhibition above about 43%;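 further: 0% = enzyme with DMSO and 100% = wells lacking enzyme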
ASAP1 inh = ASAP1 ArfGAP inhibition. inhibition, % at 16.5 µM. ASAP1-stimulated ARF1 GTP hydrolysis, GDP FP detection. 360,000 compounds, 0.19% hits; in the data active means inhibition above about 25%;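 further: 0% = vehicle with enzyme and substrate and 100% = no enzyme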
Target sequence (Q9ULH1 325-724 limits assumed): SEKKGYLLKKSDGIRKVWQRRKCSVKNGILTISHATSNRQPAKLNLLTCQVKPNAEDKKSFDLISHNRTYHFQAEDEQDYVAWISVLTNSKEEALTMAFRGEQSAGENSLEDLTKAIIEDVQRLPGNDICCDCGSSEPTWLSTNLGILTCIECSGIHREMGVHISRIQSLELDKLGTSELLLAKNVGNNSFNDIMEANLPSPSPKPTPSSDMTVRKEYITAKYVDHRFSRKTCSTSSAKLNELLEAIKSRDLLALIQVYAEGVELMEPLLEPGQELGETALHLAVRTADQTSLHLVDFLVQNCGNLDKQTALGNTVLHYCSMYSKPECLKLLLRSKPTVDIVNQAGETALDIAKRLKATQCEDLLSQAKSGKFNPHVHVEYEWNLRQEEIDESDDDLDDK
ASAP1 GAP conf = confirmation of human ASAP1 inhibitors | ASAP1-stimulated Arf1 GTPase, GDP fluorescence polarization | shares compounds with ASAP1 inh | 620 compounds, 37% hits | inhibition, % at 16.5 µM;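 active means mean inhibition over triplicates exceeds the hit threshold derived for the earlier primary screening run, cut at about 25% in these data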
Numbers without * were called inactive; x = no result shown; ! = not confirmed by another sample.

SMILES	ARFGAP1 inh	IDE cell inh	IDE cell activ	PREPL inh	ASAP1 inh	ASAP1 GAP conf
CCOc1cc(/C=C2\SC(=S)N(N3CCOCC3)C2=O)ccc1O	-3	7	-4	-17	-9	x
O=C(c1ccco1)[C@@H]1[C@@H]2C(=O)N(c3ccc(F)cc3)C(=O)[C@@H]2C2c3ccccc3C=CN21 (some centres not stated)	5	0	x	12	25*	9
CCC(C)(C)NC(=O)C(c1ccc(OC)cc1)N(C(=O)CCC(=O)Nc1cc(C)on1)c1ccccc1OC (configuration not stated)	-1	-7	0	13	27*	5
Cc1nc(SCC(=O)Nc2c(C)nn(C)c2C)c2cnn(-c3ccccc3)c2n1	6	0	6	7	25*	5
Cc1c(C(=O)NCc2ccc(Cl)c(Cl)c2)sc(=O)n1Cc1cccc(F)c1	2	x	x	x	25*	14
CC(C)CN1C(=O)C(=O)N(CC(=O)c2ccc3c(c2)OCO3)C1=O	0	-7	3	1	-3	x
Cc1ccc(S(=O)(=O)N(CC2CO2)c2cc(Cl)ccc2Cl)cc1 (configuration not stated)	10	2	-2	-2	28*	1
Cc1ccc2oc(-c3cccc(N)c3)nc2c1	0	1	-2	23	-11	x
COc1ccc(C(C[N+](=O)[O-])c2c(C)[nH]n(-c3ccccc3)c2=O)cc1 (configuration not stated)	25*	2	-2	3	30*	14
Nc1ccc(N2CCCCC2)c2nonc12	6	2	-3	12	25*	13
O=C(N/N=C/c1ccc([N+](=O)[O-])cc1)c1ccc(COc2ccccc2-c2ccccc2)cc1	1	2	-1	6	31*	81*
CC1CCCCN1C(=O)COC(=O)c1cc([N+](=O)[O-])ccc1N1CCOCC1 (configuration not stated)	3	8	3	3	29*	4
O=S1(=O)CCSC[C@@H](CNCc2ccco2)N1	-7	x	x	x	0	x
COCCNc1nc(C)c(C(C)=O)s1	-7	7	-7	-3	26*	3
C(=N\N=C\c1ccncc1)/c1ccncc1	11	6	4	10	15	x
Cc1cc2cc(CNC(=O)Cc3cccs3)ccc2n1C	x	1	-8	35	x	x
COc1ccccc1C(=O)Nc1ccc(S(=O)(=O)Nc2cc(C)on2)cc1	5	8	3	5	-15	x
Cc1cccnc1C1=NOC(Cc2ccccc2)C(=O)N1Cc1ccccc1F (configuration not stated)	-6	x	x	x	26*	8
Nc1ccc(O)c2ccccc12	x	2	x	32	x	x
CCN1CCN(Cc2ccc(NC(=O)c3cc(NC(=O)c4cc5cccc(OC)c5o4)cc(OC)c3)cc2C(F)(F)F)CC1	20	2	3	-23	29*!	49*
Cc1ccc(S(=O)(=O)N2CCOCC2)cc1NC(=O)COC(=O)CNC(=O)c1ccc(Cl)cc1Cl	-15	x	-2	x	-15	x
C=CCN(C/C(=N\O)c1sc(C(=O)OCC)nc1C)c1cccc(Br)c1	7	4	2	-9	26*	15
CC1CN(S(=O)(=O)c2ccc(NC(=O)c3cc(-c4ccccc4O)n[nH]3)cc2)CC(C)O1 (configuration not stated)	0	3	2	1	26*	21
Cc1sc2ncnc(SCC(=O)N3CCCC(C(N)=O)C3)c2c1C (configuration not stated)	-5	-2	2	25	10	x
COC1=CC(=O)c2nc(Cl)ccc2C1=O	9	x	x	x	38*	17
SMILES	ARFGAP1 inh	IDE cell inh	IDE cell activ	PREPL inh	ASAP1 inh	ASAP1 GAP conf
N#CC1=C(c2ccc(-c3ccccc3)cc2)COC1=O	4	1	0	-40	29*	41*
Cc1cc(Nc2cc(Cl)nc(Sc3ccc(NC(=O)C4CC4)cc3)n2)n[nH]1	18	3	4	7	30*	22
CCN(Cc1nc(-c2ccc(OC)c(OC)c2)no1)C(=O)c1ccoc1C	-7	-6	-3	-5	-12	x
COc1ccc(N(CC(=O)NCCc2ccc(OC)c(OC)c2)S(=O)(=O)c2ccc(OC)c(OC)c2)cc1	-3	6	-4	7	13	x
CC(=O)NC(c1cc(Cl)c2ccccc2c1O)C(C)C (configuration not stated)	18	4	-4	2	1	x
CCCCCCC(=O)Nc1ccc(Br)cn1	6	0	3	-7	1	x
CCOc1cccc(N(C(=O)CNC(=O)c2ccco2)C(C(=O)NCC2CCCO2)c2ccccc2)c1 (configuration not stated)	4	-6	1	-1	25*	1
CCOc1ccc(CCNC(=O)CN2C(=O)NC(CCSC)C2=O)cc1OCC (configuration not stated)	11	3	2	12	28*	5
COc1ccc(C(=O)NC(=S)NCc2ccco2)cc1Br	19	-7	0	17	25	x
C=CCNC(=O)/C(C#N)=C/c1c(N2CCN(c3ccccc3)CC2)nc2c(C)cccn2c1=O	-20	1	4	24	2	x
C=CCN(CC=C)CCOc1cc(C)ccc1[N+](=O)[O-]	-8	-1	4	17	25*	0
COc1cc(/C=N\n2nnnc2N)ccc1OCc1ccc(F)cc1	13	2	-2	31	11	x
Cc1ccc(C2c3c(n[nH]c3C(C)C)C(=O)N2c2ccccc2)cc1 (configuration not stated)	14	x	x	x	-5	x
Cc1cc(C)c(S(=O)(=O)c2ccccc2)c(OC(=O)c2c(F)cccc2F)n1	21	4	-1	13	26*	11
NC1=NC[C@H](Cc2ccccc2)N1CC1CCCCC1	1	2	3	6	1	x
Cc1cc(C)c(S(=O)(=O)N2C[C@H]3CON(C)[C@H]3C[C@H]2c2ccc(-n3ccnc3)cc2)c(C)c1	8	x	x	x	6	x
COc1ccc(/C=C2/Sc3ccc(C(=O)NCCCN4CCOCC4)cc3NC2=O)cc1OC	17	-1	6	40	32*	89*
